In brackets after ≈: the same amount, converted by molar mass. Activity calls are given as the source filed them. The rule behind the calls is not given here.
Key:
Enterococcus faecalis = assay: Antibacterial activity against Streptococcus faecalis after 18 to 22 hrs by broth microdilution method; type: functional
Outline: (§1)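 Clinical respiratory-tract isolates from patients, subcultured for purity and identified conventionally. Broth microdilution per NCCLS in Mueller–Hinton II broth; each plate had growth controls (bacteria, no compound) and medium-only controls. Incubation 18–22 h at 35 °C. MIC taken as the lowest concentration giving complete growth inhibition by unaided eye.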

Enterobacter = assay: Antibacterial activity against Enterobacter after 18 to 22 hrs by broth microdilution method; type: functional; outline: as §1
Klebsiella pneumoniae = assay: Antibacterial activity against Klebsiella pneumoniae after 18 to 22 hrs by broth microdilution method; type: functional; outline: as §1
Klebsiella oxytoca = assay: Antibacterial activity against Klebsiella oxytoca after 18 to 22 hrs by broth microdilution method; type: functional; outline: as §1
Helicobacter pylori [1] = assay: Antibacterial activity against metronidazole-resistant Helicobacter pylori NCTC 11637 after 72 hrs by agar dilution method; type: functional; conditions: NCTC 11637, 72 h
Outline: (§2)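 H. pylori clinical isolates (ATCC 43504 control each session) stored at -80 °C and subcultured twice on Columbia agar with 10% horse serum and 0.25% yeast extract. Suspensions of 0.5 McFarland were spotted by Steer's replicator at about 5 × 10⁵ CFU/spot onto agar with twofold compound dilutions. Plates were incubated 72 h at 37 °C in 10% CO₂. MIC was the lowest concentration without visible growth.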

[2] = system: Staphylococcus epidermidis; assay: Antibacterial activity against Staphylococcus epidermidis after 18 to 22 hrs by broth microdilution method; type: functional; outline: as §1
AGS [3] = assay: Antiinflammatory activity in human AGS cells assessed as inhibition of IL-8 production at 5 ug/mL after 24 hrs; type: functional, cell-based
Outline: (§3)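 AGS gastric adenocarcinoma cells were grown in F-12K with 10% FBS. They were seeded at 1 × 10⁵/mL for 24 h, preincubated 1 h with compound at 5 or 0.5 µg/mL, then exposed to H. pylori.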

Helicobacter pylori [4] = assay: Antibacterial activity against metronidazole-resistant Helicobacter pylori isolate 18 after 72 hrs by agar dilution method; type: functional; conditions: isolate 18, 72 h; outline: as §2
Escherichia coli = assay: Antibacterial activity against Escherichia coli after 18 to 22 hrs by broth microdilution method; type: functional; outline: as §1
[5] = system: Staphylococcus haemolyticus; assay: Antibacterial activity against Staphylococcus haemolyticus after 18 to 22 hrs by broth microdilution method; type: functional; outline: as §1
Helicobacter pylori [6] = assay: Antibacterial activity against Helicobacter pylori ATCC 43504 clinical isolates after 72 hrs by agar dilution method; type: functional; conditions: ATCC 43504, 72 h
Outline: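 Agar dilution per NCCLS. Twenty clinical strains from duodenal ulcer or gastritis patients, with ATCC 43504 as control in each session, were subcultured twice on Columbia agar plus 10% horse serum and 0.25% yeast extract (72 h, 37 °C, 10% CO₂). Inoculum of 0.5 McFarland in Wilkins Chalgren broth, about 5 × 10⁵ CFU/spot by Steer's replicator. Plates held twofold compound dilutions down to 0.0039 µg/mL and were incubated 72 h at 37 °C, 10% CO₂. MIC was the lowest concentration inhibiting visible growth.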

Proteus vulgaris = assay: Antibacterial activity against Proteus vulgaris after 18 to 22 hrs by broth microdilution method; type: functional; outline: as §1
Staphylococcus hominis = assay: Antibacterial activity against Staphylococcus hominis after 18 to 22 hrs by broth microdilution method; type: functional; outline: as §1
Pichia kudriavzevii = assay: Antifungal activity against Candida krusei after 24 hrs by broth microdilution method; type: functional
Outline: (§4)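 Candida isolates from respiratory-tract specimens, tested by NCCLS broth microdilution in Sabouraud dextrose broth. Serial compound dilutions inoculated to 10³/mL, with fungus-only and medium-only controls. Incubated 24 h at 37 °C. MIC was the lowest concentration with complete visible growth inhibition.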

Staphylococcus aureus = assay: Antibacterial activity against Staphylococcus aureus after 18 to 22 hrs by broth microdilution method; type: functional; outline: as §1
Candida albicans = assay: Antifungal activity against Candida albicans after 24 hrs by broth microdilution method; type: functional; outline: as §4
Helicobacter pylori [7] = assay: Antibacterial activity against metronidazole-resistant Helicobacter pylori isolate 20 after 72 hrs by agar dilution method; type: functional; conditions: isolate 20, 72 h; outline: as §2
[Candida] sake = Antifungal activity against Candida sake after 24 hrs by broth microdilution method; type: functional; conditions: Fermentozyma sake; outline: as §4
AGS [8] = assay: Antiinflammatory activity in human AGS cells assessed as inhibition of IL-8 production at 0.5 ug/mL after 24 hrs; type: functional, cell-based; outline: as §3
Helicobacter pylori [9] = assay: Antibacterial activity against metronidazole-resistant Helicobacter pylori isolate 1 after 72 hrs by agar dilution method; type: functional; conditions: isolate 1, 72 h; outline: as §2
Klebsiella aerogenes = assay: Antibacterial activity against Enterobacter aerogenes after 18 to 22 hrs by broth microdilution method; type: functional; outline: as §1
Citrobacter freundii = assay: Antibacterial activity against Citrobacter freundii after 18 to 22 hrs by broth microdilution method; type: functional; outline: as §1
Helicobacter pylori [10] = assay: Antibacterial activity against metronidazole-resistant Helicobacter pylori isolate 8 after 72 hrs by agar dilution method; type: functional; conditions: isolate 8, 72 h; outline: as §2

Structure (SMILES)	MIC (Enterococcus faecalis) [µg/mL]	MIC (Enterobacter) [µg/mL]	MIC (Klebsiella pneumoniae) [µg/mL]	MIC (Klebsiella oxytoca) [µg/mL]	MIC (Helicobacter pylori [1]) [µg/mL]	MIC [2] [µg/mL]	inhibition (AGS [3])	MIC (Helicobacter pylori [4]) [µg/mL]	MIC (Escherichia coli) [µg/mL]	MIC [5] [µg/mL]	MIC50 (Helicobacter pylori [6]) [µg/mL]	MIC90 (Helicobacter pylori [6]) [µg/mL]	MIC (Proteus vulgaris) [µg/mL]	MIC (Staphylococcus hominis) [µg/mL]	MIC (Pichia kudriavzevii) [µg/mL]	MIC (Staphylococcus aureus) [µg/mL]	MIC (Candida albicans) [µg/mL]	MIC (Helicobacter pylori [7]) [µg/mL]	MIC ([Candida] sake) [µg/mL]	inhibition (AGS [8])	other results
COc1ccc2cc(C(=O)Nc3ccc(C(=O)O)cc3)c(=O)oc2c1	> 128	> 128	> 128	> 128	> 128	> 128	inactive	> 128	> 128	> 128	> 128	> 128	> 128	> 128	> 128	> 128	> 128	> 128	> 128	inactive	MIC (Helicobacter pylori [9]): > 128 µg/mL; MIC (Klebsiella aerogenes): > 128 µg/mL; MIC (Citrobacter freundii): > 128 µg/mL; MIC (Helicobacter pylori [10]): > 128 µg/mL
CCOC(=O)c1ccc(NC(=O)c2cc3cc(Br)cc(Br)c3oc2=O)cc1	> 128	> 128	> 128	> 128	64 (≈ 129 µM)	> 128	inactive	64 (≈ 129 µM)	> 128	> 128	64 (≈ 129 µM)	64 (≈ 129 µM)	> 128	> 128	> 128	> 128	> 128	64 (≈ 129 µM)	> 128	inactive	MIC (Helicobacter pylori [9]): 64 µg/mL (≈ 129 µM); MIC (Klebsiella aerogenes): > 128 µg/mL; MIC (Citrobacter freundii): > 128 µg/mL; MIC (Helicobacter pylori [10]): 64 µg/mL (≈ 129 µM)
O=C(O)c1ccc(NC(=O)c2cc3cc(Br)cc(Br)c3oc2=O)cc1	> 128	> 128	> 128	> 128	16 (≈ 34.3 µM)	> 128	inactive	16 (≈ 34.3 µM)	> 128	> 128	16 (≈ 34.3 µM)	16 (≈ 34.3 µM)	> 128	> 128	> 128	> 128	> 128	16 (≈ 34.3 µM)	> 128	inactive	MIC (Helicobacter pylori [9]): 16 µg/mL (≈ 34.3 µM); MIC (Klebsiella aerogenes): > 128 µg/mL; MIC (Citrobacter freundii): > 128 µg/mL; MIC (Helicobacter pylori [10]): 16 µg/mL (≈ 34.3 µM)
O=C(O)c1ccc(NC(=O)c2cc3cc(Br)cc(Cl)c3oc2=O)cc1	> 128	> 128	> 128	> 128	32 (≈ 75.7 µM)	> 128	inactive	16 (≈ 37.9 µM)	> 128	> 128	8 (≈ 18.9 µM)	32 (≈ 75.7 µM)	> 128	> 128	> 128	> 128	> 128	32 (≈ 75.7 µM)	> 128	inactive	MIC (Helicobacter pylori [9]): 16 µg/mL (≈ 37.9 µM); MIC (Klebsiella aerogenes): > 128 µg/mL; MIC (Citrobacter freundii): > 128 µg/mL; MIC (Helicobacter pylori [10]): 32 µg/mL (≈ 75.7 µM)
CCOC(=O)N1CCC(NC(=O)c2cc3ccccc3oc2=O)CC1	> 128	> 128	> 128	> 128	> 128	> 128	inactive	128 (≈ 372 µM)	> 128	> 128	> 128	> 128	> 128	> 128	> 128	> 128	> 128	> 128	> 128	inactive	MIC (Helicobacter pylori [9]): 128 µg/mL (≈ 372 µM); MIC (Klebsiella aerogenes): > 128 µg/mL; MIC (Citrobacter freundii): > 128 µg/mL; MIC (Helicobacter pylori [10]): > 128 µg/mL
CCOC(=O)N1CCC(NC(=O)c2cc3cc(Br)ccc3oc2=O)CC1	> 128	> 128	> 128	> 128	64 (≈ 151 µM)	> 128	inactive	32 (≈ 75.6 µM)	> 128	> 128	64 (≈ 151 µM)	64 (≈ 151 µM)	> 128	> 128	> 128	> 128	> 128	32 (≈ 75.6 µM)	> 128	inactive	MIC (Helicobacter pylori [9]): 32 µg/mL (≈ 75.6 µM); MIC (Klebsiella aerogenes): > 128 µg/mL; MIC (Citrobacter freundii): > 128 µg/mL; MIC (Helicobacter pylori [10]): 64 µg/mL (≈ 151 µM)

Reference: ChEMBL document CHEMBL1208768, “Synthesis, selective anti-Helicobacter pylori activity, and cytotoxicity of novel N-substituted-2-oxo-2H-1-benzopyran-3-carboxamides” (Bioorg Med Chem Lett, 2010)
